# According to ChEMBL document CHEMBL1143036, “Potential anti-inflammatory actions of the elmiric (lipoamino) acids” (2007):
# Active and inactive are the calls of the source. The calls are words filed in the database; no cut-off is given here.
# Legend:
# RAW264.7 [1] = test: Antiproliferative activity against LPS-induced mouse RAW264.7 cells assessed as number of cells at 0.1 uM after 48 hrs; format: functional
# Summary of the method: (§1)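 RAW264.7 mouse macrophages were seeded at 500 cells/well and held 24 h at 37°C in 5% CO2. Compound was added (n=4 wells), then LPS solution (1 ug/ml) 1 h later, followed by 48 h incubation. Cell number was read as ATP luminescence (CellTiter-Glo), which is linear with cell count. Values are four-well means, […].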
# RAW264.7 [2] = test: Antiproliferative activity against LPS-induced mouse RAW264.7 cells assessed as number of cells at 10 uM after 48 hrs; format: functional; summary of the method: as §1
# RAW264.7 [3] = test: Antiproliferative activity against LPS-induced mouse RAW264.7 cells assessed as number of cells at 1 uM after 48 hrs; format: functional; summary of the method: as §1
# RAW264.7 [4] = test: Ratio of iPGJ2 to iPGE in LPS-induced mouse RAW264.7 cells at 10 uM by ELISA; format: functional
# Summary of the method: (§2)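 RAW cells were seeded at 20,000/well and cultured 20 h at 37°C in 5% CO2, then washed and placed in serum-free RPMI. Compounds were added in DMSO at 1 or 10 uM final (N=3). LPS solution (1 ug/ml) was added 30 min later, with a further 2 h incubation. Centrifuged media were assayed by enzyme immunoassay for immunoreactive PGE and PGJ2 (pg/ml); the ratio is iPGJ/iPGE.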
# RAW264.7 [5] = test: Ratio of iPGJ2 to iPGE in LPS-induced mouse RAW264.7 cells at 1 uM by ELISA; format: functional; summary of the method: as §2
# RAW264.7 [6] = test: Effect on iPGJ2 level in LPS-induced mouse RAW264.7 cells at 10 uM by ELISA; format: functional; summary of the method: as §2
# RAW264.7 [7] = test: Effect on iPGE2 level in LPS-induced mouse RAW264.7 cells at 10 uM by ELISA; format: functional; summary of the method: as §2
# RAW264.7 [8] = test: Effect on iPGE2 level in LPS-induced mouse RAW264.7 cells at 1 uM by ELISA; format: functional; summary of the method: as §2
# RAW264.7 [9] = test: Effect on iPGJ2 level in LPS-induced mouse RAW264.7 cells at 1 uM by ELISA; format: functional; summary of the method: as §2
# Mus musculus [10] = test: Reduction of phorbol ester-induced ear edema in CD1 mouse assessed as ear thickness; format: functional, organism-based
# Mus musculus [11] = test: Reduction of phorbol ester-induced ear edema in CD1 mouse assessed as ear thickness at 200 ug/ear; format: functional; design: scale not given: the % may be the effect or the level left
# Summary of the method: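 Male CD-1 mice (34–40 g), topically dosed at 200 ug/ear in 10 ul acetone on the ipsilateral ear, with acetone alone on the contralateral ear. Phorbol ester was the edema inducer. Ear thickness was read by digital micrometer and expressed as the ipsilateral minus contralateral difference in microns. N = 8; paired t-test against vehicle.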
smiles,measurement,setting,value
CCCCC/C=C\C/C=C\C/C=C\C/C=C\CCCCCC(=O)N[C@@H](C)C(=O)O,Activity,RAW264.7 [1],4668
same,Cell number,RAW264.7 [2],618
same,Cell number,RAW264.7 [3],4415
CCCCC/C=C\C/C=C\C/C=C\CCCCC(=O)NCC(=O)O,Activity,RAW264.7 [1],5435
same,Ratio,RAW264.7 [4],277
same,Ratio,RAW264.7 [5],39
same,Activity,RAW264.7 [6],80205 pg/mL
same,Cell number,RAW264.7 [2],6602
same,Activity,RAW264.7 [7],289 pg/mL
same,Activity,RAW264.7 [8],127 pg/mL
same,Cell number,RAW264.7 [3],5700
same,Activity,RAW264.7 [9],5040 pg/mL
CCCCC/C=C\C/C=C\C/C=C\CCCCC(=O)N[C@@H](C)C(=O)O,Activity,RAW264.7 [1],4247
same,Cell number,RAW264.7 [2],2696
same,Cell number,RAW264.7 [3],4557
CCCCCCCCCCCCCCCC(=O)N[C@H](C)C(=O)O,Ratio,RAW264.7 [4],9
same,Ratio,RAW264.7 [5],1
same,Activity,RAW264.7 [6],3079 pg/mL
same,Activity,RAW264.7 [7],319 pg/mL
same,Activity,RAW264.7 [8],256 pg/mL
same,Activity,RAW264.7 [9],281 pg/mL
CCCCC/C=C\C/C=C\CCCCCCCC(=O)N[C@@H](C)C(=O)O,Activity,RAW264.7 [1],3955
same,Cell number,RAW264.7 [2],621
same,Cell number,RAW264.7 [3],4233
CCCCCCCCCCCCCCCCCC(=O)NCC(=O)O,Ratio,RAW264.7 [4],1
same,Ratio,RAW264.7 [5],1
same,Activity,RAW264.7 [6],159 pg/mL
same,Activity,RAW264.7 [7],126 pg/mL
same,Activity,RAW264.7 [8],121 pg/mL
same,Activity,RAW264.7 [9],201 pg/mL
CCCCC/C=C\C/C=C\CCCCCCCCCC(=O)N[C@@H](C)C(=O)O,Activity,RAW264.7 [1],3641
same,Cell number,RAW264.7 [2],605
same,Cell number,RAW264.7 [3],4397
O=C1CCN(c2ccccc2)N1,Activity,Mus musculus [10],inactive
CCCCC/C=C\C/C=C\C/C=C\CCCCCCC(=O)N[C@@H](C)C(=O)O,Activity,RAW264.7 [1],4326
same,Cell number,RAW264.7 [2],637
same,Cell number,RAW264.7 [3],4680
CCCCCCCCCCCCCCCC(=O)NCC(=O)O [PALMITOYL GLYCINE],Activity,RAW264.7 [1],5120
same,Ratio,RAW264.7 [4],3
same,Ratio,RAW264.7 [5],2
same,Activity,RAW264.7 [6],401 pg/mL
same,Cell number,RAW264.7 [2],5108
same,Activity,RAW264.7 [7],128 pg/mL
same,Activity,RAW264.7 [8],103 pg/mL
same,Cell number,RAW264.7 [3],5524
same,Activity,RAW264.7 [9],219 pg/mL
CCCCC/C=C\C/C=C\CCCCCCCCCC(=O)NCC(=O)O,Activity,RAW264.7 [1],2945
same,Cell number,RAW264.7 [2],609
same,Cell number,RAW264.7 [3],5738
CCCCCCCC/C=C\CCCCCCCC(=O)NCC(=O)O [OLEOYL GLYCINE],Activity,RAW264.7 [1],5172
same,Cell number,RAW264.7 [2],425
same,Cell number,RAW264.7 [3],5557
CCCCC/C=C\C/C=C\CCCCCCCC(=O)NCC(=O)O [LINOLEOYL GLYCINE],Activity,RAW264.7 [1],5979
same,Cell number,RAW264.7 [2],713
same,Cell number,RAW264.7 [3],4595
CCCCC/C=C\C/C=C\C/C=C\C/C=C\CCCC(=O)N[C@H](C)C(=O)O,Ratio,RAW264.7 [4],104
same,Ratio,RAW264.7 [5],12
same,Activity,RAW264.7 [6],28224 pg/mL
same,Activity,RAW264.7 [7],269 pg/mL
same,Activity,RAW264.7 [8],124 pg/mL
same,Activity,RAW264.7 [9],1496 pg/mL
CCCCC/C=C\C/C=C\C/C=C\C/C=C\CCCC(=O)NCC(=O)O [ARACHIDONOYL GLYCINE],Activity,Mus musculus [11],40%
same,Activity,RAW264.7 [1],5630
same,Ratio,RAW264.7 [4],229
same,Ratio,RAW264.7 [5],147
same,Activity,RAW264.7 [6],97830 pg/mL
same,Cell number,RAW264.7 [2],591
same,Activity,RAW264.7 [7],425 pg/mL
same,Activity,RAW264.7 [8],273 pg/mL
same,Cell number,RAW264.7 [3],6156
same,Activity,RAW264.7 [9],40407 pg/mL
CCCCC/C=C\C/C=C\C/C=C\CCCCCCC(=O)NCC(=O)O,Activity,RAW264.7 [1],5486
same,Cell number,RAW264.7 [2],647
same,Cell number,RAW264.7 [3],5563
COc1ccc2cc([C@H](C)C(=O)O)ccc2c1 [NAPROXEN],Ratio,RAW264.7 [4],1
same,Activity,RAW264.7 [6],70 pg/mL
same,Activity,RAW264.7 [7],75 pg/mL
CCCCC/C=C\C/C=C\C/C=C\C/C=C\CCCC(=O)N[C@@H](C)C(=O)O,Activity,RAW264.7 [1],4781
same,Ratio,RAW264.7 [4],62
same,Ratio,RAW264.7 [5],9
same,Activity,RAW264.7 [6],41059 pg/mL
same,Cell number,RAW264.7 [2],2110
same,Activity,RAW264.7 [7],652 pg/mL
same,Activity,RAW264.7 [8],241 pg/mL
same,Cell number,RAW264.7 [3],4735
same,Activity,RAW264.7 [9],2345 pg/mL
CCCCCCCCCCCCCCCC(=O)N[C@@H](C)C(=O)O,Activity,RAW264.7 [1],4541
same,Ratio,RAW264.7 [4],17
same,Ratio,RAW264.7 [5],1
same,Cell number,RAW264.7 [2],432
same,Activity,RAW264.7 [7],232 pg/mL
same,Activity,RAW264.7 [8],251 pg/mL
same,Cell number,RAW264.7 [3],4670
same,Activity,RAW264.7 [9],261 pg/mL
CCCCCCCC/C=C\CCCCCCCC(=O)N[C@@H](C)C(=O)O,Activity,RAW264.7 [1],3637
same,Cell number,RAW264.7 [2],422
same,Cell number,RAW264.7 [3],4533
CCCCC/C=C\C/C=C\C/C=C\C/C=C\CCCCCC(=O)NCC(=O)O,Activity,RAW264.7 [1],5131
same,Cell number,RAW264.7 [2],3574
same,Cell number,RAW264.7 [3],5310
